Measurements as given in ChEMBL document CHEMBL3120160, “Nucleotide prodrugs of 2'-deoxy-2'-spirooxetane ribonucleosides as novel inhibitors of the HCV NS5B polymerase” (J Med Chem, 2014).

Assays:
[1] = Cytotoxicity against human HuH7 cells assessed as inhibition of cell proliferation after 3 days by BrdU incorporation assay; format: cell-based, Huh-7
In short: (§1)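 Huh7 HCV replicon cells treated with compound for 3 days in 384-well format; antiviral EC50 and cytotoxic CC50 are each the mean of at least three repeats.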

[2] = tested on: Hepatitis C virus; assay: Antiviral activity against Hepatitis C virus genotype 1b in human Huh7-luc clone ET replicon cells assessed as inhibition of replicon replication after 3 days by luciferase assay; format: functional, organism-based, Hepacivirus hominis; conditions: Huh-7, 72 h; in short: as §1
[3] = Inhibition of wild type Hepatitis C virus truncated NS5B RNA dependent RNA polymerase lacking C-terminal 21 aminoacids using cIRES as template after 2 hrs by filter plate assay; set-up: species or system Hepacivirus hominis
In short: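 Wild-type HCV RdRp biochemical assay, tested with the nucleoside 5′-triphosphate (NTP) form; value reported as Ki, the average of two independent experiments.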

[4] = tested on: Liver; assay: AUC (0 to infinity) in Sprague-Dawley rat liver assessed as triphosphate metabolite level at 50 mg/kg, po administered as single dose; format: ADME, organism-based; set-up: time infinity, dose 50 mg/kg, route oral; conditions: in vivo
[5] = tested on: Liver; assay: AUC (0 to last) in Sprague-Dawley rat liver assessed as triphosphate metabolite level at 50 mg/kg, po administered as single dose; format: ADME, organism-based; set-up: time 0 - last, dose 50 mg/kg, route oral; conditions: in vivo
[6] = tested on: Liver; assay: Tmax in Sprague-Dawley rat liver assessed as triphosphate metabolite level at 50 mg/kg, po administered as single dose; format: ADME, organism-based; set-up: dose 50 mg/kg, route oral; conditions: in vivo
[7] = tested on: Liver; assay: Cmax in Sprague-Dawley rat liver assessed as triphosphate metabolite level at 50 mg/kg, po administered as single dose measured per gm of tissue; format: ADME, organism-based; set-up: dose 50 mg/kg, route oral; conditions: in vivo
[8] = tested on: Hepatocyte; assay: Prodrug activation in human hepatocytes assessed as triphosphate metabolite formation at 10 uM after 8 hrs by LC-MS analysis; format: ADME, cell-based
In short: (§2)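 Prodrugs incubated at 10 μM with rat or human hepatocyte cultures; triphosphate metabolite quantified by LC–MS of cell lysates at 2 and 8 h.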

[9] = tested on: Hepatocyte; assay: Prodrug activation in rat hepatocytes assessed as triphosphate metabolite formation at 10 uM after 8 hrs by LC-MS analysis; format: ADME, cell-based; in short: as §2
[10] = tested on: Hepatocyte; assay: Prodrug activation in human hepatocytes assessed as triphosphate metabolite formation at 10 uM after 2 hrs by LC-MS analysis; format: ADME, cell-based; in short: as §2
[11] = tested on: Hepatocyte; assay: Prodrug activation in rat hepatocytes assessed as triphosphate metabolite formation at 10 uM after 2 hrs by LC-MS analysis; format: ADME, cell-based; in short: as §2
[12] = tested on: Hepatitis C virus; assay: Ratio of EC50 for Hepatitis C virus genotype 1b harboring NS5B polymerase S282T mutant gene to EC50 for Hepatitis C virus genotype 1b harboring wild type NS5B polymerase in human Huh7-luc clone ET replicon cells by luciferase assay; format: functional, Hepacivirus hominis, Huh-7
[13] = tested on: Hepatitis C virus; assay: Antiviral activity against Hepatitis C virus genotype 1b harboring NS5B polymerase S282T mutant gene in human Huh7-luc clone ET replicon cells assessed as inhibition of replicon replication after 3 days by luciferase assay; format: functional, organism-based, Hepacivirus hominis; conditions: Huh-7, 72 h
In short: (§3)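 Activity measured in a transient HCV replicon assay in which the NS5B polymerase carries the S282T substitution.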

[14] = tested on: Hepatitis C virus; assay: Ratio of EC90 for Hepatitis C virus harboring NS5B polymerase S282T mutant gene to EC90 for Hepatitis C virus harboring wild type NS5B polymerase; format: functional, Hepacivirus hominis
[15] = tested on: Hepatitis C virus; assay: Antiviral activity against Hepatitis C virus harboring NS5B polymerase S282T mutant gene; format: functional, Hepacivirus hominis; in short: as §3

Compound `C[C@@]1(F)[C@H](O)[C@@H](CO)O[C@H]1n1ccc(N)nc1=O` has a CC50 at 72 h [1] greater than 98 µM and an EC50 [2] of 1.9 µM.

With `O=c1ccn([C@@H]2O[C@H](CO)[C@@H](O)[C@]23CCO3)c(=O)[nH]1` the CC50 at 72 h [1] was greater than 98 µM, the Ki [3] was 2.4 µM and the EC50 [2] was greater than 98 µM.

`Nc1ccn([C@@H]2O[C@H](CO)[C@@H](O)[C@]23CCO3)c(=O)n1` showed a CC50 at 72 h [1] greater than 98 µM and an EC50 [2] of 17.1 µM.

For `C[C@H](N[P@](=O)(OC[C@H]1O[C@@H](n2ccc(N)nc2=O)[C@@]2(CCO2)[C@@H]1O)Oc1ccccc1)C(=O)OCc1ccccc1`, the CC50 at 72 h [1] was greater than 98 µM and the EC50 [2] was 35.8 µM.

Compound `C[C@H](N[P@@](=O)(OC[C@H]1O[C@@H](n2ccc(N)nc2=O)[C@@]2(CCO2)[C@@H]1O)Oc1ccccc1)C(=O)OCc1ccccc1` has a CC50 at 72 h [1] greater than 98 µM and an EC50 [2] of 41.5 µM.

For `C[C@H](N[P@](=O)(OC[C@H]1O[C@@H](n2ccc(=O)[nH]c2=O)[C@@]2(CCO2)[C@@H]1O)Oc1ccccc1)C(=O)OCc1ccccc1`, the CC50 at 72 h [1] was greater than 98 µM and the EC50 [2] was 2.1 µM.

`CCCCOC(=O)[C@H](C)N[P@](=O)(OC[C@H]1O[C@@H](n2ccc(=O)[nH]c2=O)[C@@]2(CCO2)[C@@H]1O)Oc1ccccc1` showed a CC50 at 72 h [1] greater than 98 µM and an EC50 [2] of 2.2 µM.

With `C[C@H](N[P@@](=O)(OC[C@H]1O[C@@H](n2ccc(=O)[nH]c2=O)[C@@]2(CCO2)[C@@H]1O)Oc1cccc2ccccc12)C(=O)OCc1ccccc1` the CC50 at 72 h [1] was greater than 98 µM and the EC50 [2] was 2.3 µM.

In the case of `C[C@H](N[P@](=O)(OC[C@H]1O[C@@H](n2ccc(=O)[nH]c2=O)[C@@]2(CCO2)[C@@H]1O)Oc1cccc2ccccc12)C(=O)OCc1ccccc1`, the CC50 at 72 h [1] is reported as greater than 98 µM and the EC50 [2] is reported as 3.7 µM.

With `CCCCOC(=O)[C@H](C)NP(=O)(OC[C@H]1O[C@@H](n2ccc(=O)[nH]c2=O)[C@@]2(CCO2)[C@@H]1O)Oc1ccccc1` (some centres undefined) the AUC [4] was 10480 ng·h/mL, the AUClast [5] was 9871 ng·h/mL and the Tmax [6] was 6 h. For the same compound, the Cmax [7] was 894 ng/g, the Drug metabolism [8] was 2730 ng/mL and the Drug metabolism [9] was 75 ng/mL. It also gave a Drug metabolism [10] of 351 ng/mL, a Drug metabolism [11] of 152 ng/mL and a CC50 at 72 h [1] greater than 98 µM. The “Ratio EC50” value [12] was 4.8, the EC50 [13] was 18.9 µM and the EC50 [2] was 3.9 µM.

`CC[C@H](N[P@](=O)(OC[C@H]1O[C@@H](n2ccc(=O)[nH]c2=O)[C@@]2(CCO2)[C@@H]1O)Oc1ccccc1)C(=O)OCc1ccccc1` gave a CC50 at 72 h [1] greater than 98 µM and an EC50 [2] of 4.6 µM.

Work on `CC[C@H](N[P@@](=O)(OC[C@H]1O[C@@H](n2ccc(=O)[nH]c2=O)[C@@]2(CCO2)[C@@H]1O)Oc1ccccc1)C(=O)OCc1ccccc1` yielded a CC50 at 72 h [1] greater than 98 µM and an EC50 [2] of 4.9 µM.

With `C[C@H](N[P@@](=O)(OC[C@H]1O[C@@H](n2ccc(=O)[nH]c2=O)[C@@]2(CCO2)[C@@H]1O)Oc1ccccc1)C(=O)OCc1ccccc1` the CC50 at 72 h [1] was greater than 98 µM and the EC50 [2] was 5 µM.

In the case of `CCCCOC(=O)[C@H](C)N[P@@](=O)(OC[C@H]1O[C@@H](n2ccc(=O)[nH]c2=O)[C@@]2(CCO2)[C@@H]1O)Oc1ccccc1`, the CC50 at 72 h [1] is reported as greater than 98 µM and the EC50 [2] is reported as 5.3 µM.

With `[N-]=[N+]=N[C@]1(CO)O[C@@H](n2ccc(=O)[nH]c2=O)[C@@H](O)[C@H]1O` the EC50 [2] was greater than 100 µM.

Compound `C[C@@]1(O)[C@H](O)[C@@H](CO)O[C@H]1n1ccc(N)nc1=O` has a CC50 at 72 h [1] greater than 98 µM and an EC50 [2] of 4.6 µM.

Work on `CC(C)OC(=O)[C@H](C)NP(=O)(OC[C@H]1O[C@@H](n2ccc(N)nc2=O)[C@@]2(CCO2)[C@@H]1O)Oc1ccccc1` (mixture of isomers) yielded a CC50 at 72 h [1] greater than 98 µM and an EC50 [2] of 0.74 µM.

In the case of `C[C@H](NP(=O)(OC[C@H]1O[C@@H](n2ccc(N)nc2=O)[C@@]2(CCO2)[C@@H]1O)Oc1ccc(Cl)cc1)C(=O)OCc1ccccc1` (mixture of isomers), the CC50 at 72 h [1] is reported as greater than 98 µM and the EC50 [2] is reported as 2.6 µM.

Compound `CC(C)COC(=O)[C@H](C)NP(=O)(OC[C@H]1O[C@@H](n2ccc(=O)[nH]c2=O)[C@@]2(CCO2)[C@@H]1O)Oc1ccccc1` (mixture of isomers) has a CC50 at 72 h [1] greater than 98 µM and an EC50 [2] of 0.23 µM.

Compound `O=C(CNP(=O)(OC[C@H]1O[C@@H](n2ccc(=O)[nH]c2=O)[C@@]2(CCO2)[C@@H]1O)Oc1ccc(Cl)cc1)OCc1ccccc1` (mixture of isomers) has a CC50 at 72 h [1] greater than 98 µM and an EC50 [2] of 0.32 µM.

For `C[C@H](NP(=O)(OC[C@H]1O[C@@H](n2ccc(=O)[nH]c2=O)[C@@]2(CCO2)[C@@H]1O)Oc1ccc(Cl)cc1)C(=O)OCc1ccccc1` (mixture of isomers), the CC50 at 72 h [1] was greater than 98 µM and the EC50 [2] was 1.3 µM.

`C[C@H](NP(=O)(OC[C@H]1O[C@@H](n2ccc(=O)[nH]c2=O)[C@@]2(CCO2)[C@@H]1O)Oc1cccc2ccccc12)C(=O)OCc1ccccc1` (mixture of isomers) showed an AUC [4] of 9142 ng·h/mL, an AUClast [5] of 8427 ng·h/mL and a Tmax [6] of 6 h. The Cmax [7] was 754 ng/g, the Drug metabolism [8] was 3373 ng/mL and the Drug metabolism [9] was 107 ng/mL. It also gave a Drug metabolism [10] of 1713 ng/mL, a Drug metabolism [11] of 293 ng/mL and a CC50 at 72 h [1] greater than 98 µM. The EC50 [2] was 2 µM.

`CC(C)CCOC(=O)[C@H](C)NP(=O)(OC[C@H]1O[C@@H](n2ccc(=O)[nH]c2=O)[C@@]2(CCO2)[C@@H]1O)Oc1ccccc1` (mixture of isomers) gave a CC50 at 72 h [1] greater than 98 µM and an EC50 [2] of 3.5 µM.

With `CC[C@H](NP(=O)(OC[C@H]1O[C@@H](n2ccc(=O)[nH]c2=O)[C@@]2(CCO2)[C@@H]1O)Oc1ccccc1)C(=O)OCc1ccccc1` (mixture of isomers) the AUClast [5] was 1108 ng·h/mL, the Tmax [6] was 6 h and the Cmax [7] was 419 ng/g. For the same compound, the Drug metabolism [8] was 1480 ng/mL, the Drug metabolism [9] was 87 ng/mL and the Drug metabolism [10] was 202 ng/mL. The Drug metabolism [11] was 215 ng/mL, the CC50 at 72 h [1] was greater than 98 µM and the EC50 [2] was 5.7 µM.

With `C[C@H](NP(=O)(OC[C@H]1O[C@@H](n2ccc(=O)[nH]c2=O)[C@@]2(CCO2)[C@@H]1O)Oc1ccccc1)C(=O)OCc1ccccc1` (mixture of isomers) the AUClast [5] was 3263 ng·h/mL, the Tmax [6] was 2 h and the Cmax [7] was 775 ng/g. It also gave a Drug metabolism [8] of 2457 ng/mL, a Drug metabolism [9] of 81 ng/mL and a Drug metabolism [10] of 304 ng/mL. It also gave a Drug metabolism [11] of 112 ng/mL, a CC50 at 72 h [1] greater than 98 µM and an EC50 [2] of 5.7 µM.

`Cc1ccc(C(C)C)c(OP(=O)(N[C@@H](C)C(=O)OCc2ccccc2)OC[C@H]2O[C@@H](n3ccc(=O)[nH]c3=O)[C@@]3(CCO3)[C@@H]2O)c1` (mixture of isomers) showed a CC50 at 72 h [1] of 29.6 µM and an EC50 [2] of 7.5 µM.

Work on `CC(C)OC(=O)[C@H](C)NP(=O)(OC[C@H]1O[C@@H](n2ccc(=O)[nH]c2=O)[C@@]2(CCO2)[C@@H]1O)Oc1ccccc1` (mixture of isomers) yielded a CC50 at 72 h [1] greater than 98 µM and an EC50 [2] of 20.9 µM.

With `COC(=O)C(C)(C)NP(=O)(OC[C@H]1O[C@@H](n2ccc(=O)[nH]c2=O)[C@@]2(CCO2)[C@@H]1O)Oc1ccccc1` (mixture of isomers) the CC50 at 72 h [1] was greater than 98 µM and the EC50 [2] was 37.9 µM.

`O=C(OCc1ccccc1)[C@@H](NP(=O)(OC[C@H]1O[C@@H](n2ccc(=O)[nH]c2=O)[C@@]2(CCO2)[C@@H]1O)Oc1ccccc1)c1ccccc1` (mixture of isomers) showed a CC50 at 72 h [1] greater than 92.8 µM and an EC50 [2] greater than 87.2 µM.

With `CC[C@H](NP(=O)(OC[C@H]1O[C@@H](n2ccc(=O)[nH]c2=O)[C@@]2(CCO2)[C@@H]1O)Oc1ccccc1)C(=O)OC(C)C` (mixture of isomers) the CC50 at 72 h [1] was greater than 98 µM and the EC50 [2] was greater than 96.4 µM.

Work on `CC(C)OC(=O)[C@H](C)N[P@](=O)(OC[C@H]1O[C@@H](n2ccc(=O)[nH]c2=O)[C@](C)(F)[C@@H]1O)Oc1ccccc1` [SOFOSBUVIR] yielded a Ratio [14] of 18.6 and an EC90 [15] of 7.8 µM.
